Marks after values point to notes of the source that are not given here.
Legend:
Assay type in all cases: in vivo, human
[1] = Pharmacokinetics of elobixibat; conditions: for AUC(0–t), back transformed LSM ratio breakfast/no breakfast / Cmax, back transformed LSM ratio breakfast/no breakfast: linear mixed effect model; for fe144h / Ae144h: urine 0-144 h; for fe144h: arithmetic mean; for Ae144h: geometric mean (CV)
Outline: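 Single oral dose, 2.5–20 mg, with or without breakfast, in crossover. Plasma was drawn predose and at 0.5–12 h on Days –1, 1, 7 and 8, plus daily. Urine was collected daily except Day 7. Analyte was measured by LC–MS/MS (LLOQ 10.0 pg ml–1). Noncompartmental analysis with linear trapezoidal AUC. Dose proportionality (no-breakfast regimen) was assessed by power model or ANOVA on log values. Food effect: mixed model, back-transformed LSM ratios.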

[2] = tested on: patients with chronic constipation; assay: Bowel functions; conditions: for proportion of patients with first SBM within 24 h: placebo 40.0%
Outline: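 Test compound or placebo orally once daily before breakfast for 14 days. Patients recorded the time of each BM (BM, SBM, complete SBM), Bristol Stool Form Scale, straining (five levels), completeness of evacuation and GI symptoms including discomfort (five levels). Bisacodyl suppository rescue was allowed after ≥72 h without BM with symptoms. Descriptive statistics were used.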

[3] = tested on: plasma 7α‐hydroxy‐4‐cholesten‐3‐one (C4); assay: Food effect on plasma C4, S-test; conditions: up to 24 h, AUEC P < 0.001
Outline: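 Crossover single dose taken 15 min before breakfast or fasting. Plasma was sampled predose and at 0.5–12 h on Days –1, 1, 7 and 8, plus daily. C4 was measured by LC–MS/MS (LLOQ 2 ng ml–1). […] Food effect was assessed by linear mixed model (dose, food, intervention, period fixed; patient random).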

[4] = tested on: patients with chronic constipation; assay: Adverse events, S-test
Outline: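 Crossover study with patients randomized 5:1 to test compound (2.5–20 mg) or placebo. Single oral dose on Day 1, taken 15 min before breakfast or without breakfast, then 6-day washout. The alternative regimen was given on Day 8, followed by 5-day observation. Inpatient Day –2 to Day 14. AE type, severity and incidence recorded with vital signs, ECG and laboratory tests. Dose trend by Cochran–Armitage test.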

[5] = single dose 2.5 mg, before breakfast
[6] = single dose 2.5 mg, no breakfast
[7] = single dose 5 mg, before breakfast
[8] = single dose 10 mg, before breakfast
[9] = single dose 10 mg, no breakfast
[10] = single dose 15 mg, before breakfast
[11] = single dose 15 mg, no breakfast
[12] = single dose 20 mg, before breakfast
[13] = single dose 20 mg, no breakfast
[14] = single dose 2.5 mg, before breakfast (group n=10)
[15] = single dose 2.5 mg, no breakfast (group n=10)
[16] = single dose 5 mg, before breakfast (group n=10)
[17] = single dose 5 mg, no breakfast (group n=10)
[18] = single dose 10 mg, before breakfast (group n=10)
[19] = single dose 10 mg, no breakfast (group n=10)
[20] = single dose 15 mg, before breakfast (group n=10)
[21] = single dose 15 mg, no breakfast (group n=10)
[22] = single dose 20 mg, before breakfast (group n=10)
[23] = single dose 20 mg, no breakfast (group n=9)

## CCCCC1(CCCC)CN(c2ccccc2)c2cc(SC)c(OCC(=O)N[C@@H](C(=O)NCC(=O)O)c3ccccc3)cc2S(=O)(=O)C1 [elobixibat]
[1]; 2.5-20 mg
  plasma elobixibat concentration, range: picomolar range
[1]; all dosing levels, both regimens
  quantity of drug excreted in the urine: less than 0.01%
[1]; no‐breakfast regimen, 2.5-20 mg, dose proportionality
  slope of the regression line (power model) for Ae144h: 0.9321
[1]; no‐breakfast regimen, all dosing groups (2.5-20 mg)
  fraction of dose excreted in urine (fe) up to 144 h: < 0.01%
[1]; no‐breakfast regimen, P < 0.001, said to be apparent (LLOQ)
  t1/2 versus dose: prolonged dose‐dependently
[1]; single dose 2.5 mg
  AUC(0–t), back transformed LSM ratio breakfast/no breakfast: 0.1368
  Cmax, back transformed LSM ratio breakfast/no breakfast: 0.2448
[1]; single dose 5 mg
  AUC(0–t), back transformed LSM ratio breakfast/no breakfast: 0.2318
  Cmax, back transformed LSM ratio breakfast/no breakfast: 0.2922
[1]; single dose 10 mg
  AUC(0–t), back transformed LSM ratio breakfast/no breakfast: 0.1989
  Cmax, back transformed LSM ratio breakfast/no breakfast: 0.2531
[1]; single dose 15 mg
  AUC(0–t), back transformed LSM ratio breakfast/no breakfast: 0.1884
  Cmax, back transformed LSM ratio breakfast/no breakfast: 0.2085
[1]; single dose 20 mg
  AUC(0–t), back transformed LSM ratio breakfast/no breakfast: 0.2275
  Cmax, back transformed LSM ratio breakfast/no breakfast: 0.2240
[1]; [5]
  fe144h: 0.0008 ^a %
  Ae144h: 24.30 (72.9) ^a ng
[1]; [6]
  fe144h: 0.0098%
  Ae144h: 213.28 (59.5) ng
[1]; [7]
  fe144h: 0.0021%
  Ae144h: 107.50 (63.4) ng
[1]; single dose 5 mg, no breakfast
  fe144h: 0.0077%
  Ae144h: 306.59 (38.8) ng
[1]; [8]
  fe144h: 0.0016%
  Ae144h: 139.38 (49.9) ng
[1]; [9]
  fe144h: 0.0070%
  Ae144h: 598.14 (67.8) ng
[1]; [10]
  fe144h: 0.0013 ^a %
  Ae144h: 188.43 (37.2) ^a ng
[1]; [11]
  fe144h: 0.0070 ^a %
  Ae144h: 873.09 (68.4) ^a ng
[1]; [12]
  fe144h: 0.0021 ^a %
  Ae144h: 384.85 (55.6) ^a ng
[1]; [13]
  fe144h: 0.0088%
  Ae144h: 1623.23 (41.5) ng
[2]; 2.5 mg day^–1 (10/10)
  proportion of patients with first SBM within 24 h: 100%
[2]; 5 mg day^–1 (10/10)
  proportion of patients with first SBM within 24 h: 100%
[2]; 10 mg day^–1 (9/9)
  proportion of patients with first SBM within 24 h: 100%
[2]; 15 mg day^–1 (8/9)
  proportion of patients with first SBM within 24 h: 88.9%
[2]; 20 mg day^–1 (10/10)
  proportion of patients with first SBM within 24 h: 100%
[2]; 20 mg day^–1 group
  patients reporting worse abdominal discomfort: 40%
[2]; 5 and 10 mg day^–1 groups
  patients reporting improvement of abdominal discomfort: Nearly half
[2]; M-test
  time to the first SBM compared with placebo: evidently shorter
[2]; M-test Weeks 1 and 2
  changes in SBM frequency from baseline (Week –1): dose‐dependent increases
[3]
  C4 Emax and AUEC, breakfast regimen compared with no‐breakfast regimen: significantly greater elevations
[4]; [14]
  AEs associated with gastrointestinal disorders, % of patients: (40.0) %
  AEs associated with gastrointestinal disorders, n of patients: 4
  Any AEs, % of patients: (40.0) %
  Any AEs, n of patients: 4
  abdominal distention, % of patients: (20.0) %
  abdominal distention, n of patients: 2
  abdominal pain lower, % of patients: (20.0) %
  abdominal pain lower, n of patients: 2
  diarrhoea, n of patients: 0
[4]; [15]
  AEs associated with gastrointestinal disorders, % of patients: (20.0) %
  AEs associated with gastrointestinal disorders, n of patients: 2
  Any AEs, % of patients: (40.0) %
  Any AEs, n of patients: 4
  abdominal distention, n of patients: 0
  abdominal pain lower, % of patients: (10.0) %
  abdominal pain lower, n of patients: 1
  diarrhoea, n of patients: 0
[4]; [16]
  AEs associated with gastrointestinal disorders, % of patients: (80.0) %
  AEs associated with gastrointestinal disorders, n of patients: 8
  Any AEs, % of patients: (80.0) %
  Any AEs, n of patients: 8
  abdominal distention, n of patients: 0
  abdominal pain lower, % of patients: (40.0) %
  abdominal pain lower, n of patients: 4
  diarrhoea, % of patients: (40.0) %
  diarrhoea, n of patients: 4
[4]; [17]
  AEs associated with gastrointestinal disorders, % of patients: (50.0) %
  AEs associated with gastrointestinal disorders, n of patients: 5
  Any AEs, % of patients: (50.0) %
  Any AEs, n of patients: 5
  abdominal distention, % of patients: (20.0) %
  abdominal distention, n of patients: 2
  abdominal pain lower, % of patients: (20.0) %
  abdominal pain lower, n of patients: 2
  diarrhoea, % of patients: (30.0) %
  diarrhoea, n of patients: 3
[4]; [18]
  AEs associated with gastrointestinal disorders, % of patients: (10.0) %
  AEs associated with gastrointestinal disorders, n of patients: 1
  Any AEs, % of patients: (20.0) %
  Any AEs, n of patients: 2
  abdominal distention, n of patients: 0
  abdominal pain lower, % of patients: (10.0) %
  abdominal pain lower, n of patients: 1
  diarrhoea, n of patients: 0
[4]; [19]
  AEs associated with gastrointestinal disorders, % of patients: (10.0) %
  AEs associated with gastrointestinal disorders, n of patients: 1
  Any AEs, % of patients: (30.0) %
  Any AEs, n of patients: 3
  abdominal distention, n of patients: 0
  abdominal pain lower, % of patients: (10.0) %
  abdominal pain lower, n of patients: 1
  diarrhoea, n of patients: 0
[4]; [20]
  AEs associated with gastrointestinal disorders, % of patients: (60.0) %
  AEs associated with gastrointestinal disorders, n of patients: 6
  Any AEs, % of patients: (60.0) %
  Any AEs, n of patients: 6
  abdominal distention, % of patients: (10.0) %
  abdominal distention, n of patients: 1
  abdominal pain lower, % of patients: (10.0) %
  abdominal pain lower, n of patients: 1
  diarrhoea, % of patients: (50.0) %
  diarrhoea, n of patients: 5
[4]; [21]
  AEs associated with gastrointestinal disorders, % of patients: (100.0) %
  AEs associated with gastrointestinal disorders, n of patients: 10
  Any AEs, % of patients: (100.0) %
  Any AEs, n of patients: 10
  abdominal distention, % of patients: (20.0) %
  abdominal distention, n of patients: 2
  abdominal pain lower, % of patients: (30.0) %
  abdominal pain lower, n of patients: 3
  diarrhoea, % of patients: (70.0) %
  diarrhoea, n of patients: 7
[4]; [22]
  AEs associated with gastrointestinal disorders, % of patients: (30.0) %
  AEs associated with gastrointestinal disorders, n of patients: 3
  Any AEs, % of patients: (40.0) %
  Any AEs, n of patients: 4
  abdominal distention, % of patients: (20.0) %
  abdominal distention, n of patients: 2
  abdominal pain lower, % of patients: (10.0) %
  abdominal pain lower, n of patients: 1
  diarrhoea, n of patients: 0
[4]; [23]
  AEs associated with gastrointestinal disorders, % of patients: (11.1) %
  AEs associated with gastrointestinal disorders, n of patients: 1
  Any AEs, % of patients: (44.4) %
  Any AEs, n of patients: 4
  abdominal distention, % of patients: (11.1) %
  abdominal distention, n of patients: 1
  abdominal pain lower, n of patients: 0
  diarrhoea, n of patients: 0
